Measurements taken from ChEMBL document CHEMBL1123080, “Synthesis and antiviral activity of the carbocyclic analogues of (E)-5-(2-halovinyl)-2'-deoxyuridines and (E)-5-(2-halovinyl)-2'-deoxycytidines” (1985).
In brackets after ≈: the same amount, converted by molar mass.

Tests used:
Assay type in all cases: functional
L1210 [1] = test: Minimum inhibitory concentration (MIC) required to inhibit proliferation of murine leukemia L1210 (TK-); conditions: Mus musculus
Method in brief: (§1)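 Cell proliferation assay. Cultures were exposed to compound during their linear growth phase, and growth was monitored. The MIC is the concentration that inhibits cell proliferation by 50%.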

[2] = test system: Vesicular stomatitis virus; test: Minimum inhibitory concentration (MIC) required to reduce vesicular stomatis virus induced cytopathogenicity in primary rabbit kidney cell cultures
Method in brief: (§2)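 Primary rabbit kidney cell cultures were infected with virus and treated with compound. The MIC is the concentration that reduces virus-induced cytopathogenicity by 50%. Cytotoxicity was scored as microscopically visible alteration of normal cell morphology, with 400 μg/mL the highest concentration tested.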

Human alphaherpesvirus 1 [3] = test: Minimum inhibitory concentration (MIC) required to reduce HSV-1 strain (F) induced cytopathogenicity in primary rabbit kidney cell cultures; method in brief: as §2
Human alphaherpesvirus 1 [4] = test: Minimum inhibitory concentration (MIC) required to reduce thymidine kinase deficient HSV-1 induced cytopathogenicity in primary rabbit kidney cell cultures
Method in brief: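 The virus was a dThd kinase-deficient mutant of HSV-1 strain B2006, passaged several times in primary rabbit kidney cells. The MIC is the concentration that reduces cytopathogenicity by 50% in primary rabbit kidney cell cultures. Cytotoxicity was scored by microscopic cell morphology, up to 400 μg/mL.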

Rattus norvegicus = species on record: Rattus norvegicus; test: Minimum inhibitory concentration (MIC) required to inhibit proliferation of Novikoff rat hepatoma; method in brief: as §1
Human alphaherpesvirus 1 [5] = test: Minimum inhibitory concentration (MIC) required to reduce Herpes simplex virus (HSV-1) KOS strain induced cytopathogenicity in primary rabbit kidney cell cultures; method in brief: as §2
L1210 [6] = test: Minimum inhibitory concentration (MIC) required to inhibit proliferation of murine leukemia L1210 (wild type); conditions: Mus musculus; method in brief: as §1
Homo sapiens = species on record: Homo sapiens; test: Minimum inhibitory concentration (MIC) required to inhibit proliferation of human lymphoblast Raji; method in brief: as §1
Human alphaherpesvirus 2 [7] = test: Minimum inhibitory concentration (MIC) required to reduce HSV-2 strain G induced cytopathogenicity in primary rabbit kidney cell cultures; method in brief: as §2
Human alphaherpesvirus 1 [8] = test: Minimum inhibitory concentration (MIC) required to reduce HSV-1 strain McIntyre induced cytopathogenicity in primary rabbit kidney cell cultures; method in brief: as §2
Human alphaherpesvirus 2 [9] = test: Minimum inhibitory concentration (MIC) required to reduce HSV-2 strain (Lyons) induced cytopathogenicity in primary rabbit kidney cell cultures; method in brief: as §2
Mus musculus [10] = test: The survival rate was evaluated for its effect of systemic treatment on NMRI mice infected intraperitoneally with HSV-1 (KOS) when administered perorally
Method in brief: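 Mice were infected intraperitoneally with HSV-1 (KOS). Compound was given at 100 mg/kg per day from day 0 to day 4 postinfection, as a 2 mg/mL suspension in water by gavage once daily. Survivors were counted at day 20 postinfection.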

Mus musculus [11] = species on record: Mus musculus; test: The survival rate was evaluated for its effect of systemic treatment on hairless (hr/hr) mice infected intracutaneously with HSV-1 (KOS) at percent concentration of 1
Mus musculus [12] = species on record: Mus musculus; test: The survival rate was evaluated for its effect of systemic treatment on hairless (hr/hr) mice infected intracutaneously with HSV-1 (KOS) at percent concentration of 0.3
Mus musculus [13] = species on record: Mus musculus; test: The survival rate was evaluated for its effect of systemic treatment on hairless (hr/hr) mice infected intracutaneously with HSV-1 (KOS) at percent concentration of 3
Mus musculus [14] = test: The survival rate was evaluated for its effect of systemic treatment on NMRI mice infected intraperitoneally with HSV-1 (KOS) when administered intraperitoneally
Method in brief: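 Mice were infected intraperitoneally with HSV-1 (KOS). Compound was given at 100 mg/kg per day from day 0 to day 4 postinfection, intraperitoneally, at 1 mg/mL in physiological saline with 10% propylene glycol, twice daily. Survivors were counted at day 20 postinfection.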

Row | SMILES | MIC50 (L1210 [1]) | MIC50 [2] | MIC50 (Human alphaherpesvirus 1 [3]) | MIC50 (Human alphaherpesvirus 1 [4]) | MIC50 (Rattus norvegicus) | MIC50 (Human alphaherpesvirus 1 [5]) | MIC50 (L1210 [6]) | MIC50 (Homo sapiens) | MIC50 (Human alphaherpesvirus 2 [7]) | MIC50 (Human alphaherpesvirus 1 [8]) | MIC50 (Human alphaherpesvirus 2 [9]) | Survival rate (Mus musculus [10]) | Survival rate (Mus musculus [11]) | Survival rate (Mus musculus [12]) | Survival rate (Mus musculus [13]) | Survival rate (Mus musculus [14])
1 | O=c1[nH]c(=O)n(C2CC(O)C(CO)C2)cc1/C=C/I (stereo not drawn) | > 200 µg/mL | > 400 µg/mL | 0.1 µg/mL (≈ 0.264 µM) | > 400 µg/mL | > 200 µg/mL | 0.07 µg/mL (≈ 0.185 µM) | > 200 µg/mL | > 200 µg/mL | 2 µg/mL (≈ 5.29 µM) | 0.07 µg/mL (≈ 0.185 µM) | 7 µg/mL (≈ 18.5 µM) | – | – | – | – | –
2 | Nc1nc(=O)n(C2CC(O)C(CO)C2)cc1/C=C/Br (stereo not drawn) | – | > 400 µg/mL | 0.1 µg/mL (≈ 0.303 µM) | > 400 µg/mL | – | 0.2 µg/mL (≈ 0.606 µM) | – | – | 20 µg/mL (≈ 60.6 µM) | 0.2 µg/mL (≈ 0.606 µM) | 20 µg/mL (≈ 60.6 µM) | – | – | – | – | –
3 | O=c1[nH]c(=O)n([C@H]2C[C@H](O)[C@@H](CO)O2)cc1/C=C/I | 5.1 µg/mL (≈ 13.4 µM) | > 400 µg/mL | 0.02 µg/mL (≈ 0.0526 µM) | > 10 µg/mL | 4.6 µg/mL (≈ 12.1 µM) | 0.007 µg/mL (≈ 0.0184 µM) | 16.3 µg/mL (≈ 42.9 µM) | 21.1 µg/mL (≈ 55.5 µM) | 2 µg/mL (≈ 5.26 µM) | 0.02 µg/mL (≈ 0.0526 µM) | 2 µg/mL (≈ 5.26 µM) | – | – | – | – | –
4 | O=c1[nH]c(=O)n([C@@H]2C[C@H](CO)[C@@H](O)C2)cc1I | > 200 µg/mL | > 400 µg/mL | 0.2 µg/mL (≈ 0.568 µM) | > 400 µg/mL | 22.8 µg/mL (≈ 64.7 µM) | 0.2 µg/mL (≈ 0.568 µM) | > 200 µg/mL | > 200 µg/mL | 40 µg/mL (≈ 114 µM) | 0.2 µg/mL (≈ 0.568 µM) | 20 µg/mL (≈ 56.8 µM) | – | – | – | – | –
5 | NC1NC(=O)N([C@H]2C[C@H](O)[C@@H](CO)O2)C=C1/C=C/Br (stereo partly drawn) | – | > 400 µg/mL | 0.07 µg/mL (≈ 0.209 µM) | – | – | 0.07 µg/mL (≈ 0.209 µM) | – | – | 7 µg/mL (≈ 20.9 µM) | 0.06 µg/mL (≈ 0.18 µM) | 9 µg/mL (≈ 26.9 µM) | – | – | – | – | –
6 | O=c1[nH]c(=O)n([C@H]2C[C@@H](CO)[C@H](O)C2)cc1/C=C/Br | > 200 µg/mL | > 400 µg/mL | 0.07 µg/mL (≈ 0.211 µM) | > 400 µg/mL | > 200 µg/mL | 0.07 µg/mL (≈ 0.211 µM) | > 200 µg/mL | > 200 µg/mL | 20 µg/mL (≈ 60.4 µM) | 0.04 µg/mL (≈ 0.121 µM) | 7 µg/mL (≈ 21.1 µM) | 0 | 0 | 0 | 2 | 3
7 | O=c1[nH]c(=O)n([C@H]2C[C@H](O)[C@@H](CO)O2)cc1I [IDOXURIDINE] | > 500 µg/mL | > 400 µg/mL | 0.2 µg/mL (≈ 0.565 µM) | > 400 µg/mL | 5.5 µg/mL (≈ 15.5 µM) | 0.2 µg/mL (≈ 0.565 µM) | 35.6 µg/mL (≈ 101 µM) | 4.7 µg/mL (≈ 13.3 µM) | 0.7 µg/mL (≈ 1.98 µM) | 0.2 µg/mL (≈ 0.565 µM) | 0.2 µg/mL (≈ 0.565 µM) | – | – | – | – | –
